Bioassay records: PubChem, several laboratories
In the library only some 2.1% were active in any assay of this set; here they are far more common.
TDP2 absorb: blocks human TDP2 phosphodiesterase activity; O95551; recombinant TDP2, T5PNP hydrolysis, p-nitrophenol absorbance 415 nm; inhibition, % at 12.8 µM; 370,000 tested, 0.34% active; AID 720702;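 active = inhibition above the mean of all tested compounds plus 3 SD, set per campaign, cut at about 25% in these data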;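 also: 0% = DMSO with enzyme and 100% = buffer with substrate but no TDP2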
Target sequence (O95551 whole entry, looked up): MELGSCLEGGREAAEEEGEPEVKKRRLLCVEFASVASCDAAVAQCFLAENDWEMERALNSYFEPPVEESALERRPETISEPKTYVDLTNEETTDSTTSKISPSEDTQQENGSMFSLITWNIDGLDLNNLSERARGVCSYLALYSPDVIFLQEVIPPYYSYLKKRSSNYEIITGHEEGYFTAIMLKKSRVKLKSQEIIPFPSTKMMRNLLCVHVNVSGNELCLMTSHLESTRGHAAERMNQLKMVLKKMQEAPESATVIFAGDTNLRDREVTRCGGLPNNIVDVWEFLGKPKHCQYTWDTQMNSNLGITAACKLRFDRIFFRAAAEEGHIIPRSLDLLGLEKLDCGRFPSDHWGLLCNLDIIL
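System – recombinant human TDP2 · Quantity – TDP2 enzyme at 120 nM final · Doses – single concentration, 12.8 µM nominal, with 1% DMSO · Incubation – 2 h at 37 °C · Measured by – epi absorbance of p-nitrophenol freed from T5PNP by hydrolysis · Read-out – % inhibition relative to enzyme-containing and enzyme-free wells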
PP1 inh: counter-screen for PP5 inhibitors: inhibitors of human PP1-alpha. P62136. purified PP1alpha, OMFP fluorescence. inhibition, % at 6.7 µM. 320,000 tested, 0.9% active;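 active = inhibition above the mean inhibition of all tested compounds plus 3 SD, computed separately for each screening campaign, cut at about 15% in these data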
Apaf-1 inh: inhibitors of human Apaf-1 apoptosome; reconstituted apoptosome caspase-3 activity, DEVD-Rh110 fluorescence; inhibition, % at 20 µM; 330,000 tested, 0.71% active; AID 489030; active = inhibition of at least 40% at 20 µM;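 also: plate controls were DMSO wells for no effect and DEVD-CHO caspase inhibitor wells for full effect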
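System: reconstituted apoptosome with Apaf-1, cytochrome c, caspase-9, procaspase-3, dATP; Signal: Rh110 fluorescence intensity; Schedule: 30 min compound preincubation, 50 min activation, room temperature; Reagent: cytochrome c trigger plus (Z-DEVD)2-Rh110 caspase-3 substrate.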
PP5 inh: inhibitors of human protein phosphatase 5 (PP5); P53041; purified PP5c, OMFP substrate fluorescence; inhibition, % at 6.7 µM; 320,000 tested, 0.18% active;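 active = inhibition above the campaign's mean inhibition across all tested compounds plus 3 SD, cut at about 9.5% in these data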;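 also: 0% = DMSO only and 100% = 100 µM cantharidin control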
GSTO1 inh: counter-screen for RBBP9 inhibitors: inhibitors of human GSTO1 | recombinant GSTO1, activity-based probe fluorescence polarization | 300,000 tested, 1.1% active | P78417 | inhibition, % at 5.96 µM;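 active = inhibition above the campaign mean inhibition plus 3 SD, cut at about 35% in these data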;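 also: 0% = GSTO1-1 with DMSO and 100% = wells lacking GSTO1-1 enzyme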
TDP2 confirm: confirmation of human TDP2 inhibitors; 1,100 tested, 22% active; inhibition, % at 12.8 µM; recombinant human TDP2, absorbance read-out; shares compounds with TDP2 absorb; in the data active = inhibition above about 25%;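 also: 0% = vehicle with enzyme and 100% = no enzyme buffer only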
The depositor's hits bear a star; · = no result given.

SMILES | TDP2 absorb | PP1 inh | Apaf-1 inh | PP5 inh | GSTO1 inh | TDP2 confirm
S=C(Nc1ccc2nc(-c3ccccn3)c(-c3ccccn3)nc2c1)N1CCOCC1 | 31* | -2 | -2 | 3 | 9 | 0
O=C(NC1CC2CCCC(C1)N2C(=O)Nc1cccc(F)c1)C1CC1 (centres undefined) | 28* | -2 | 0 | 1 | -1 | 13
CCCCCCCNC(=O)C1(CC2CC(c3cccc(Br)c3)=NO2)CCN(C(=O)Cc2ccc(F)cc2)CC1 (centres undefined) | · | 10 | 12 | 4 | -4 | ·
S=C(c1cn(CCOc2ccccc2)c2ccccc12)N1CCCC1 | -3 | 1 | 27 | -2 | 9 | ·
COCCNC(=S)Nc1ccc2nsnc2c1 | 74* | 0 | -5 | -2 | 13 | 2
FC(F)(F)c1cccc(Oc2nc(-c3ccccc3)nnc2C(F)(F)F)c1 | 9 | -3 | 1 | 3 | 5 | ·
COc1ccccc1CN1CCN(Cc2ccco2)CC1 | 28* | 5 | 7 | -4 | -1 | 5
CC(=O)Nc1ccc(S(=O)(=O)N2CCC(NC(=O)C(Cc3cccc(F)c3)NC(C)=O)CC2)cc1 (centres undefined) | 28* | 0 | -1 | 1 | 6 | 3
Cc1[nH]c2ccccc2c1/C=N/Nc1nncn1N | 74* | -8 | 0 | 0 | 23 | 4
O=c1c2ccccc2oc2ccc(NCCCn3ccnc3)cc12 | 0 | 1 | 10 | 2 | -12 | ·
COc1ccc(Nc2nc3ccccc3n3cnnc23)cc1Cl | 26* | 9 | 7 | 1 | -4 | -4
COc1ccccc1CNc1nc(Nc2cccc(-c3cnco3)c2)c2sccc2n1 | -5 | · | · | · | · | ·
N#CC1=C(N)Oc2n[nH]c(-c3cccs3)c2C1c1cccs1 (centres undefined) | 29* | -1 | 36 | 2 | 19 | 1
CC1=C(C)CC(C(=O)NCc2ccccc2F)C(C(=O)O)C1 (centres undefined) | 25* | -5 | -14 | -3 | 3 | 11
O=C(CCCN1C(=O)/C(=C\c2ccco2)SC1=S)Nc1ccc(O)cc1C(=O)O | 29* | 2 | 8 | 1 | 23 | -8
O=C(NCCc1c[nH]c2ccccc12)OCc1cn(Cc2ccc(F)c(F)c2)nn1 | 1 | · | · | · | · | ·
COc1ccc(/C=C/S(=O)(=O)NCc2ccccc2)c(CNC(=O)OC(C)(C)C)c1 | -7 | · | · | · | · | ·
Cc1c(C(c2cc(O)ccc2Cl)c2c(C)n(C)n(-c3ccccc3)c2=O)c(=O)n(-c2ccccc2)n1C | 29* | 1 | · | 1 | 10 | 12
Cc1[nH]n(-c2ccccc2)c(=O)c1S(=O)(=O)c1ccccc1 | 49* | 2 | 10 | -1 | 29 | 18
Oc1ccccc1-c1csc(-c2ccccc2)n1 | -2 | -4 | 16 | 0 | 7 | ·
COc1ccc(OC)c(C(c2c(C)[nH][nH]c2=O)c2c(C)[nH][nH]c2=O)c1 | 50* | 9 | 8 | -1 | 16 | 8
Cc1noc(C)c1S(=O)(=O)N1CCCC(C(=O)NCc2ccccc2Cl)C1 (centres undefined) | 27* | -3 | -4 | 0 | 4 | 0
CC1=NN(Cc2cc(C(C)(C)C)c(O)c(C(C)(C)C)c2)C(=O)C1 | 25* | 1 | 12 | 7 | 14 | 0
O=Cc1cscc1[B-](F)(F)F | 2 | · | · | · | · | ·
CCOC(=O)CC[C@@]1(C(=O)OCC)C[C@@H](CC(=O)NCCCOC)C(=O)N2CCCC=C21 | 1 | · | · | · | · | ·
SMILES | TDP2 absorb | PP1 inh | Apaf-1 inh | PP5 inh | GSTO1 inh | TDP2 confirm
Cc1ccc(C(c2c(C)[nH][nH]c2=O)c2c(C)[nH][nH]c2=O)cc1 | 33* | -1 | 8 | -1 | 22 | -2
CCCCNC(=O)C1(C(=O)C2CC2)CC(c2ccccc2C(F)(F)F)=NO1 (centres undefined) | 4 | · | · | · | · | ·
CCc1ccc2cc(F)cc(F)c2n1 | 45* | · | · | · | · | -9
CCCn1nc2cc(C(=O)NCc3ccc(OC)cc3)ccc2c1OCC | 38* | -3 | 1 | 0 | 5 | -3
CCCCCOc1ccc(CSCCNC(=S)Nc2ccccc2)cc1 | 37* | 5 | 14 | 4 | -4 | -2
Cc1cccc(CN2CCSCCS2(=O)=O)c1 | 2 | · | · | · | · | ·
